Laboratory results reported in ChEMBL document CHEMBL1126849, “Synthesis of A-ring fluorinated derivatives of (17 alpha,20E/Z)-[125I]iodovinylestradiols: effect on receptor binding and receptor-mediated target tissue uptake” (J Med Chem, 1993).

Target: T1, Estrogen receptor (Mus musculus) (UniProt O08537+P19785)
Experiment: Relative binding affinity (RBA) for murine cytoplasmic estrogen receptor at 4C for 18 hr
Format: protein assay
Procedure, shortened: (§1)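 Competitive binding on murine uterine cytoplasmic extract with 20 nM [3H]estradiol and competitor steroids at 2 nM–20 μM, incubated 18 h at 0–4 °C. RBA = 100 × ratio of […] concentration giving 50% competition for specific binding. Mean of three experiments with SD.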

T1 sequence (O08537 whole entry, looked up): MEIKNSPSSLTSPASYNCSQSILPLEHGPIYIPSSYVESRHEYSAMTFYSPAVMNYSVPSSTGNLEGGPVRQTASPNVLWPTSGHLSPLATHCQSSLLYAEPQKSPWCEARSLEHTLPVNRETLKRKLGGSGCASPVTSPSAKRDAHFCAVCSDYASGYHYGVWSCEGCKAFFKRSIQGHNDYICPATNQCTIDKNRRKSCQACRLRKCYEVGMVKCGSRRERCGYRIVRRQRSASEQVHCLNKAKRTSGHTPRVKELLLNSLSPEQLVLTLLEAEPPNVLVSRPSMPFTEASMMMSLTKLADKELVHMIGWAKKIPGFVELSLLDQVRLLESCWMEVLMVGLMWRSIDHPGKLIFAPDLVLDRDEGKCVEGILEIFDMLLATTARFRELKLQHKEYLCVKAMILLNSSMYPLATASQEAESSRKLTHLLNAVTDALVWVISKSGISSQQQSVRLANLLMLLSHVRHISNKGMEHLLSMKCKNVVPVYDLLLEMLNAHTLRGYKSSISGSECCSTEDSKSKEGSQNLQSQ
T1 sequence (P19785 whole entry, looked up): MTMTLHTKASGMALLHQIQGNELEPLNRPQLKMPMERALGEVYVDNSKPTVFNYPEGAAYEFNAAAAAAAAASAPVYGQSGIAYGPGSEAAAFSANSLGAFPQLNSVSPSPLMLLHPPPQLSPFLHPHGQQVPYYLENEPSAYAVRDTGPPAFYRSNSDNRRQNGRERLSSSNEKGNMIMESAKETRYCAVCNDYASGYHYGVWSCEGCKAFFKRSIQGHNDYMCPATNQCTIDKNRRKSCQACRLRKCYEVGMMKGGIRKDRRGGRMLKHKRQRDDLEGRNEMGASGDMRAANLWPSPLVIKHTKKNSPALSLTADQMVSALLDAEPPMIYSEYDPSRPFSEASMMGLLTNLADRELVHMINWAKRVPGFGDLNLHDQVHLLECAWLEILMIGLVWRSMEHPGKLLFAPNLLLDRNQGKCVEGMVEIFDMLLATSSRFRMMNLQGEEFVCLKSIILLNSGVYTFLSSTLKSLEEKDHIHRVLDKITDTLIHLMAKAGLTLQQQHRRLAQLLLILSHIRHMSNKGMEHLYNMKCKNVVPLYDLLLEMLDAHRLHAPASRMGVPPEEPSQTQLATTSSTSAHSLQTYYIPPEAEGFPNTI

RBA	Structure (SMILES)
119	C#C[C@]1(O)CC[C@H]2[C@@H]3CCc4c(ccc(O)c4F)[C@H]3CC[C@@]21C

Target: T1, Estrogen receptor (Mus musculus)
Experiment: Relative binding affinity (RBA) against murine cytoplasmic estrogen receptor incubated at 0-4 degree Celsius for 18 hours
Format: protein assay
Procedure, shortened: as §1

RBA	Structure (SMILES)
32	CO[C@H]1C[C@@]2(C)[C@@H](CC[C@@]2(O)/C=C\I)[C@@H]2CCc3cc(O)ccc3[C@H]21
44.9	C[C@@H]1Cc2cc(O)ccc2[C@H]2CC[C@@]3(C)[C@@H](CC[C@@]3(O)/C=C\I)[C@H]12
39.7	C[C@]12CC[C@@H]3c4ccc(O)cc4CC[C@H]3[C@@H]1CC[C@@]2(O)/C=C/I
33.3	C=C[C@]1(O)CC[C@H]2[C@@H]3[C@H](C)Cc4cc(O)c(F)cc4[C@H]3CC[C@@]21C
27.7	CO[C@H]1C[C@@]2(C)[C@@H](CC[C@@]2(O)/C=C/I)[C@@H]2CCc3cc(O)ccc3[C@H]21
119	C=C[C@]1(O)CC[C@H]2[C@@H]3CCc4c(ccc(O)c4F)[C@H]3CC[C@@]21C
43.2	C[C@@H]1Cc2cc(O)ccc2[C@H]2CC[C@@]3(C)[C@@H](CC[C@@]3(O)/C=C/I)[C@H]12
15.3	C=C[C@]1(O)CC[C@H]2[C@@H]3CCc4cc(O)ccc4[C@H]3[C@@H](OC)C[C@@]21C
15.9	C=C[C@]1(O)CC[C@H]2[C@@H]3CCc4cc(O)c(F)cc4[C@H]3[C@@H](OC)C[C@@]21C
62.4	C=C[C@]1(O)CC[C@H]2[C@@H]3[C@H](C)Cc4c(ccc(O)c4F)[C@H]3CC[C@@]21C
16.7	C=C[C@]1(O)CC[C@H]2[C@@H]3CCc4c(ccc(O)c4F)[C@H]3[C@@H](OC)C[C@@]21C
46.7	C[C@]12CC[C@@H]3c4ccc(O)cc4CC[C@H]3[C@@H]1CC[C@@]2(O)/C=C\I
64.3	C=C[C@]1(O)CC[C@H]2[C@@H]3CCc4cc(O)c(F)cc4[C@H]3CC[C@@]21C
73.1	C=C[C@]1(O)CC[C@H]2[C@@H]3[C@H](C)Cc4cc(O)ccc4[C@H]3CC[C@@]21C

Target: T1, Estrogen receptor (Mus musculus)
Experiment: Relative binding affinity (RBA) for murine cytoplasmic estrogen receptor at 25 degree C for 2 hr
Format: protein assay
Procedure, shortened: (§2)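 Murine uterine cytoplasmic extract incubated 2 h at 4 °C or at 25 °C with 20 nM [3H]estradiol and competitors at 2 nM–20 μM. RBA is taken as 100 × the ratio of competitor to unlabeled estradiol concentration needed for 50% competition of specific [3H]estradiol binding.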

RBA	Structure (SMILES)
166	C#C[C@]1(O)CC[C@H]2[C@@H]3CCc4c(ccc(O)c4F)[C@H]3CC[C@@]21C

Target: T1, Estrogen receptor (Mus musculus)
Experiment: Relative binding affinity (RBA) for murine cytoplasmic estrogen receptor at 4C for 2 hr
Format: protein assay
Procedure, shortened: as §2

RBA	Structure (SMILES)
80	C#C[C@]1(O)CC[C@H]2[C@@H]3CCc4c(ccc(O)c4F)[C@H]3CC[C@@]21C
